KCNK9 block: human KCNK9 channel inhibition | HEK293 KCNK9, FluxOR thallium flux fluorescence; hits give low values | B-score at 10 µM | 1.2% of 310,000 active | AID 488922;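 active means ratio B-score over 3 SD below the library mean, with starting fluorescence within 5 SD of its mean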;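 further: negative B-score means less thallium flux so channel inhibition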
hERG rescue: hERG (human) protection from proarrhythmic block. Q12809. CHO-hERG, FluxOR thallium flux, dofetilide IC70 present. activation (rescue from dofetilide block), less the hit threshold, % at 10 µM. 0.51% of 310,000 active. AID 1511;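 active means activation above the mean of controls blocked by dofetilide plus 5 SD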;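 further: thallium influx through hERG after potassium depolarization seen as dye fluorescence rise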
Target sequence (Q12809 whole entry, looked up): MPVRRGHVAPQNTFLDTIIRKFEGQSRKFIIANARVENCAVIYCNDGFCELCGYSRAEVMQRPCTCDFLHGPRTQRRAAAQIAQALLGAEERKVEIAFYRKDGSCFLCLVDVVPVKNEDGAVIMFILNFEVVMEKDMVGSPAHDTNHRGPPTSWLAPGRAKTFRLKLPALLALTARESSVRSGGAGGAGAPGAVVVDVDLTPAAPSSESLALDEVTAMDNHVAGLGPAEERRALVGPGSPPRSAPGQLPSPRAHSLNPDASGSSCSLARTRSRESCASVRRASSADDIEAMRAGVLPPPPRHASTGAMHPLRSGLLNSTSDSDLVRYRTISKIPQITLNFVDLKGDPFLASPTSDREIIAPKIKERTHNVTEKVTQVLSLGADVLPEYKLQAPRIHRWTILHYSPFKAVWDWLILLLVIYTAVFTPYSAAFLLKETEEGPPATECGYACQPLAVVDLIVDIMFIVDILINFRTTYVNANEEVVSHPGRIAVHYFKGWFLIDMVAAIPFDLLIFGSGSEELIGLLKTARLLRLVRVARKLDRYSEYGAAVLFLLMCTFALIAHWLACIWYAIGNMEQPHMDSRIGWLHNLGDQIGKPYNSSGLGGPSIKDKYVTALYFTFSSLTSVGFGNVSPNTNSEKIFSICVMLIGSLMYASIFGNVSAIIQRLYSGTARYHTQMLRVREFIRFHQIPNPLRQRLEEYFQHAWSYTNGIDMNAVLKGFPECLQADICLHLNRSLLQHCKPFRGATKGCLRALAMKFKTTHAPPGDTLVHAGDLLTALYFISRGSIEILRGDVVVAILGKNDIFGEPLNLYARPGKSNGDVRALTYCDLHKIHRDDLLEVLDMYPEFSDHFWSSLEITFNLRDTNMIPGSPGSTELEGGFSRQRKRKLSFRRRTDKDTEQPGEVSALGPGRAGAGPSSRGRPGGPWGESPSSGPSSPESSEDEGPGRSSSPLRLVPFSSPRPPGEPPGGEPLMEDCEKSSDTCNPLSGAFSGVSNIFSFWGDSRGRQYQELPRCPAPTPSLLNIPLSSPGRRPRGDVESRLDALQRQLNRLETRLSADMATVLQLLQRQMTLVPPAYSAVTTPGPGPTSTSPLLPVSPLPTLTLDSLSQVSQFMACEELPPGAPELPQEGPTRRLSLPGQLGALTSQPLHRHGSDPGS
KCNQ1 act: potentiators or activators of human KCNQ1 potassium channel; P51787; CHO-K1 KCNQ1, thallium flux FluxOR fluorescence; hits give high values; B-score at 10 µM; 0.35% of 310,000 active;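 active means fluorescence ratio B-score, a plate-corrected score, at least three library SD, with initial intensity B-score within 5 SD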
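Medium – assay buffer, equal DMSO in all wells · Material – CHO-K1 cell line with stable KCNQ1 potassium channel expression · Signal – kinetic FluxOR thallium fluorescence, 10-s 1-Hz baseline, 110-s post-stimulus read · Compound – single concentration per compound, DMSO matched to controls · Schedule – 37 °C overnight plating, 90-min dark dye load, 20-min compound pretreatment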
Kir21 inh: inhibitors of mouse Kir2.1 inward-rectifier potassium channel; 0.85% of 310,000 active; B-score at 10 µM; AID 1672; HEK293-Kir2.1, FluxOR thallium flux fluorescence; hits give low values;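 active means fluorescence ratio B-score at or below minus 3 SD of library scores, with starting-brightness B-score within 2 SD, cut at about -4.2 in these data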;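 further: channel flux triggered by added potassium and thallium sulfate stimulus; B-score of peak minus minimum fluorescence over baseline after thallium stimulus; more negative B-score means stronger Kir2.1 block with less thallium influx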
KCNQ1 block: human KCNQ1 channel inhibition. CHO-K1 KCNQ1, FluxOR thallium flux fluorescence; hits give high values. B-score at 10 µM. 1.3% of 310,000 active. P51787;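 active means compounds whose thallium flux B-score, printed positive for inhibition, exceeds three library SD while starting fluorescence stays within three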;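 further: channel opened by potassium depolarization with thallium stimulus after 20 min compound exposure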
KCNK3 inh: human KCNK3 channel inhibition, primary screen. B-score at 10 µM. 0.84% of 340,000 active. AID 602410. CHO-KCNK3 thallium flux, FluxOR fluorescence; hits give low values. O14649;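 active means B-score under library mean minus 4 SD, starting fluorescence ratio at most library mean plus 5 SD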;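 further: more negative B-score means stronger inhibition of thallium flux through KCNK3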
* = called active by the depositor; i = inactive; · = no result shown; ! = not active in a repeat. A selection: hits, their analogues and other compounds. The true share with any hit is near 3.7%.

SMILES | KCNK9 block | hERG rescue | KCNQ1 act | Kir21 inh | KCNQ1 block | KCNK3 inh
COCc1ccc(CN2CCC(C(=O)Nc3cccc(-c4cccc(Cl)c4)c3)CC2)o1 | i | -31.6 | i | -3.44 | 8* | i
O=S(=O)(c1ccc(F)c(F)c1)N1CCCc2ccccc21 | i | -5.3 | i | -5.38* | i | i
O=C1CCCN1CCCNS(=O)(=O)c1ccc(F)c(F)c1 | i | -6.8 | i | -1.12 | i | i
O=C1CSC(=S)N1/N=C/c1ccc(O)c(O)c1O | i | -2.4 | i | 0.05 | i | i
Cc1ccccc1COC(=O)CCC1=NS(=O)(=O)c2ccccc2N1 | i | -8.6 | i | -0.76 | i | i
CC(C)(C)c1ccc(-c2cn(-c3ccc(Br)cc3)c3[n+]2CCCS3)cc1 | i | -31.0 | i | -1.31 | 7* | i
CC(=O)NC12CC3CC(C1)CC(C(=O)Nc1nc4ccc(S(C)(=O)=O)cc4s1)(C3)C2 | i | -15.2 | i | -1.01 | i | i
Cc1cccc(CSc2nc3ccccc3c(=O)n2C)c1 | · | · | · | · | · | -9.3*
COc1cccc(CNC23CC4CC(CC(C4)C2)C3)c1OCc1ccccc1 | i | -10.6 | i | -3.75 | 6* | i
COc1cc(/C=N\NC(=O)c2ccc(-c3ccccc3)cc2)ccc1OCC(N)=O | i | -8.9 | i | 0.24 | i | i
COCCCNCCCOc1ccc(C(C)(C)c2ccccc2)cc1 | i | -9.1 | i | -8.21* | i | i
Cc1ccc(-c2csc(NC(=S)NC(=O)c3ccco3)n2)cc1 | i | -5.1 | 28* | 1 | i | i
Cc1ccc(Cn2ccsc2=NC(=O)COC(=O)c2ccc(O)cc2O)cc1 | i | -5.0 | i | -1.05 | i | i
Cc1nc2sc(C(c3ccccc3)N3CCN(C(=O)c4ccco4)CC3)c(O)n2n1 (centres undefined) | i | 1.6 | 12* | -0.9 | i | i
O=c1c2cnn(-c3ccccc3)c2nc(-c2cccs2)n1-c1cccc(Cl)c1 | i | -11.6 | i | 0.31 | i | i
CCOC(=O)c1[nH]c2ccc(OC)cc2c1NS(=O)(=O)c1ccc(OC)cc1OC | i | -18.1 | i | 0.12 | i | i
N#Cc1c(NC(=O)CSc2ccccn2)oc(-c2ccccc2)c1-c1ccccc1 | i | -11.4 | i | 0.25 | 7* | i
Cc1ccc(C(=O)/C=C\NCc2ccccc2)cc1 | i | -8.1 | i | -0.46 | i | i
CCC(=O)N(CC)C1=C(O)c2ccccc2C(=O)C1=O | i | -8.1 | i | -4.56* | i | i
C=CCc1ccc(OCCOc2cccc3cccnc23)c(OC)c1 | i | -7.8 | i | -0.99 | i | i
CCCN(CCC)CC(O)Cn1cc(/C=C/C(=O)c2ccccc2)c2ccccc21 (centres undefined) | i | -20.0 | i | -4.18 | i | i
COc1ccc(C[C@H]2CN3C(=NC[C@@H]3C(C)C)N2CCNC(=O)c2ccc(C)c(Br)c2)cc1 | i | -17.9 | i | -6.5* | i | i
N#CC(C#N)=C1C=CC=CN1/C(=C\c1ccco1)C(=O)c1ccccc1 | · | · | · | · | · | i
O=C(CC1=NCCNC(c2ccccc2)C1)c1ccccc1O (centres undefined) | i | -11.4 | i | -5.98* | i | i
CN(C)CCNC(=O)COc1ccc(C23CC4CC(CC(C4)C2)C3)cc1 | i | -24.2 | i | -6.53* | i | i
SMILES | KCNK9 block | hERG rescue | KCNQ1 act | Kir21 inh | KCNQ1 block | KCNK3 inh
COC(=O)C1=C(CS(=O)(=O)c2cc(OC)ccc2OC)NC(=O)NC1c1ccc(O)c(OC)c1 (centres undefined) | i | -4.4 | i | 0.49 | i | i
CCOc1ccc(N(C(=O)CNC(=O)c2ccco2)C(C(=O)NC2CCCC2)c2cccnc2)cc1 (centres undefined) | i | -5.8 | i | 1.6 | i | i
CC(=O)N1CCN(C(=O)CCNS(=O)(=O)c2ccc(Br)cc2)CC1 | · | · | · | · | · | i
Cc1c(Cl)cccc1NC(=S)NC1CCN(Cc2ccccc2)CC1 | i | -9.5 | i | -0.98 | i | i
CC(=O)NN1C(=O)/C(=C/c2ccc(Br)o2)SC1=S | i | -9.7 | i | -0.88 | i | i
O=C(Nc1ccccc1C(=O)NC(Cc1ccccc1)C(=O)NC1CCCCCC1)c1ccccc1 (centres undefined) | i | -5.7 | i | -0.37 | 6* | i
Cc1ccc(Oc2ccc(NC(=O)Cn3ccsc3=N)cc2)cc1 | i | -15.9 | 22* | -4.46* | i | i
OC1(c2ccc(Cl)cc2)CCN(Cc2c[nH]c3ccccc23)CC1 | i | -10.2 | i | -6.75* | i | i
CC1CCN(Cc2cc(=O)oc3ccc4ccccc4c23)CC1 | i | -2.0 | i | -0.19 | i | i
CC(C)CC(NC(=O)c1ccc(Cl)cc1)C(=O)OCC(=O)c1ccc2c(c1)NC(=O)CO2 (centres undefined) | i | -6.9 | 13* | -0.88 | i | i
OC(CN1CCCCC1)Cn1c2ccccc2c2ccccc21 (centres undefined) | i | -4.5 | i | 1.22 | i | i
COc1cc(C(=O)N/N=C/c2ccc(OC(=O)c3ccccc3Cl)c(OC)c2)ccc1O | i | -18.0 | i | 0.1 | 6* | i
S=C(Nc1ccccc1Cl)NC1CCN(Cc2ccccc2)CC1 | i | -10.6 | i | -6.74* | i | i
N#CC1=C(N)SC(N)=C(C#N)C1c1cccc(Oc2ccccc2)c1 | i | -8.8 | i | 0.15 | 8* | i
Cc1ccc(C)c(SCC(=O)Nc2cccnc2Cl)c1 | i | -8.8 | i | 0.52 | i | i
CCn1c2ccccc2c2cc(/C=N/NC(=O)c3ccc(O)cc3)ccc21 | i | -9.3 | i | -4.43* | i | i
COc1ccc(CNC2c3ccccc3-c3ccccc32)cc1OC | i | -6.3 | i | -4.36* | i | i
CC[C@]12c3[nH]c4ccc(OC)cc4c3CCN1C(=O)C(CC(=O)NCCCOC)C[C@@H]2C(=O)N1CCN(C(=O)c2ccco2)CC1 (some centres undefined) | · | · | · | · | · | i
CCC(=O)Nc1ccc(C2=Nn3c(nnc3C(C)C)SC2)cc1 | i | -4.4 | i | -1 | i | i
